Data set [1] deals with Liver microsomes. As to the kind of experiment: Metabolic stability in human liver microsomes. It is filed as ADME, Microsome. In short, it runs like this: (§1)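 Liver microsomes (human, rat or rabbit) incubated with compound (5) in pH 7.4 phosphate buffer with an NADPH-regenerating system (2.5 mM MgCl2, 2.5 mM glucose-6-phosphate, 1 mM NADP, 1 U/ml G6P dehydrogenase) at 37 °C for 1 h. Human microsomes at 1.25 mg/ml. Read-out was % parent remaining; metabolites analysed by LC/MS.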
(Microsomes from liver hold many membrane-bound enzymes, among them those of drug oxidation.)

The target in data set [2] is cGMP-specific 3',5'-cyclic phosphodiesterase (Bos taurus, UniProt Q28156). As to the kind of experiment: Inhibition of bovine platelet PDE5.
Data set [3] deals with T1, Rod cGMP-specific 3',5'-cyclic phosphodiesterase subunit alpha (Bos taurus, UniProt P11541).
T1 sequence (P11541 whole entry): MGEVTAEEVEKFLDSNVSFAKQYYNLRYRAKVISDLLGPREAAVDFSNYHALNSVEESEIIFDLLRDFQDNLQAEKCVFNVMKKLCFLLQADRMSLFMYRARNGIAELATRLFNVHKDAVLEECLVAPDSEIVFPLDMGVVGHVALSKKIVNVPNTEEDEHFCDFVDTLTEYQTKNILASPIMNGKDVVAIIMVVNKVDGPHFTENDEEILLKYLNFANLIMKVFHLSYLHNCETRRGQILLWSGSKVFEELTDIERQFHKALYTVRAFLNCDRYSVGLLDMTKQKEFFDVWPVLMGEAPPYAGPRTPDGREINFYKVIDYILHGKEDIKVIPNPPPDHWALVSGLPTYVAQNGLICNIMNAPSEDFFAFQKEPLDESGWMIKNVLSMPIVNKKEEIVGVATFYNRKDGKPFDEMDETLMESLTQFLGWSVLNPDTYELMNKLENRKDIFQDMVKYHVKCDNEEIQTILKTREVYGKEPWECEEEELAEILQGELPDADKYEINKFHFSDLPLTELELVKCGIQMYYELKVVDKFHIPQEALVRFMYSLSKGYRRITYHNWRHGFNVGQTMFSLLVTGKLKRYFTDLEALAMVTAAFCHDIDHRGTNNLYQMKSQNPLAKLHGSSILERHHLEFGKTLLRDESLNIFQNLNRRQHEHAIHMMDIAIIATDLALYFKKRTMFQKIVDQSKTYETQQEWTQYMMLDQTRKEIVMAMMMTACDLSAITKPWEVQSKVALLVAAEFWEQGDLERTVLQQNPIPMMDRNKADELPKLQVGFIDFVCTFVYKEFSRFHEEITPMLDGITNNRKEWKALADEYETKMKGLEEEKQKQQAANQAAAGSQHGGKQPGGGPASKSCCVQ
As to the kind of experiment: Inhibition of bovine retina PDE6.

A short description of data set [4]: Metabolic stability in rabbit liver microsomes assessed as compound remaining after 1 hr. The format is ADME, Oryctolagus cuniculus, Microsome. To be noted: read-out: Stability. In outline:
as §1

The nature of data set [5]: Metabolic stability in human liver microsomes assessed as compound remaining after 1 hr. The format is ADME, Microsome. The conditions noted are these: read-out: Stability. In short, it runs like this: as §1
The nature of data set [6]: Metabolic stability in rat liver microsomes assessed as compound remaining after 1 hr. The format is ADME, Microsome. The conditions noted are these: read-out: Stability. In short, it runs like this: as §1
Data set [7] in a line: Cmax in rabbit at 10 mg/kg, po. The format is ADME, organism-based, Oryctolagus cuniculus. On the set-up: dose 10 mg/kg, route oral. To be noted: in vivo. In short, it runs like this:
(§2)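 Oral dosing at 10 mg/kg in 0.5% Tween 80, given as the HCl salt, with n = 4 animals per species. Plasma PK parameters were determined: Tmax, Cmax, half-life and AUClast.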

Data set [8] is described as follows: AUClast in rabbit at 10 mg/kg, po. It is filed as ADME, organism-based, Oryctolagus cuniculus. Set-up: time 0 - last, dose 10 mg/kg, route oral. To be noted: plasma. In short, it runs like this:
as §2

Data set [9] in a line: Tmax in rabbit at 10 mg/kg, po. It is filed as ADME, organism-based, Oryctolagus cuniculus. Set-up: dose 10 mg/kg, route oral. The conditions noted are these: in vivo. In outline: as §2
The nature of data set [10]: AUClast in rat at 10 mg/kg, po. It is filed as ADME, organism-based. On the set-up: time 0 - last, dose 10 mg/kg, route oral. The conditions noted are these: plasma. In outline:
as §2

Data set [11] in a line: Cmax in rat at 10 mg/kg, po. The format is ADME, organism-based. Set-up: dose 10 mg/kg, route oral. The conditions noted are these: in vivo. In short, it runs like this: as §2
Data set [12] can be described thus: Half life in rabbit at 10 mg/kg, po. The format is ADME, organism-based, Oryctolagus cuniculus. On the set-up: dose 10 mg/kg, route oral. The conditions noted are these: in vivo. In outline:
as §2

Data set [13] in a line: Half life in rat at 10 mg/kg, po. It is filed as ADME, organism-based. On the set-up: dose 10 mg/kg, route oral. The conditions noted are these: in vivo. In short, it runs like this: as §2
A short description of data set [14]: Tmax in rat at 10 mg/kg, po. The format is ADME, organism-based. On the set-up: dose 10 mg/kg, route oral. The conditions noted are these: in vivo. In short, it runs like this: as §2
Data set [15] has as its system Oryctolagus cuniculus. As to the kind of experiment: Inhibition of erectile dysfunction in New Zealand white rabbit assessed as induction of SNP-potentiated penile erection at 0.3 mg/kg, po after 2 hrs. The format is functional, organism-based. Set-up: dose 0.3 mg/kg. In short, it runs like this: (§3)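 Conscious New Zealand white rabbits, 3–4 kg, n = 4. Compound given orally, dissolved in distilled water. SNP (0.1 mg/kg in saline) injected 2 h later. Penile length (covered plus mucosa area) measured in cm with sliding calipers over a total of 2 h after dosing.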

For data set [16], the target named is Dual 3',5'-cyclic-AMP and -GMP phosphodiesterase 11A (Homo sapiens, UniProt Q9HCR9). In words: Inhibition of human recombinant PDE11.
Dual 3',5'-cyclic-AMP and -GMP phosphodiesterase 11A, sequence (Q9HCR9 whole entry): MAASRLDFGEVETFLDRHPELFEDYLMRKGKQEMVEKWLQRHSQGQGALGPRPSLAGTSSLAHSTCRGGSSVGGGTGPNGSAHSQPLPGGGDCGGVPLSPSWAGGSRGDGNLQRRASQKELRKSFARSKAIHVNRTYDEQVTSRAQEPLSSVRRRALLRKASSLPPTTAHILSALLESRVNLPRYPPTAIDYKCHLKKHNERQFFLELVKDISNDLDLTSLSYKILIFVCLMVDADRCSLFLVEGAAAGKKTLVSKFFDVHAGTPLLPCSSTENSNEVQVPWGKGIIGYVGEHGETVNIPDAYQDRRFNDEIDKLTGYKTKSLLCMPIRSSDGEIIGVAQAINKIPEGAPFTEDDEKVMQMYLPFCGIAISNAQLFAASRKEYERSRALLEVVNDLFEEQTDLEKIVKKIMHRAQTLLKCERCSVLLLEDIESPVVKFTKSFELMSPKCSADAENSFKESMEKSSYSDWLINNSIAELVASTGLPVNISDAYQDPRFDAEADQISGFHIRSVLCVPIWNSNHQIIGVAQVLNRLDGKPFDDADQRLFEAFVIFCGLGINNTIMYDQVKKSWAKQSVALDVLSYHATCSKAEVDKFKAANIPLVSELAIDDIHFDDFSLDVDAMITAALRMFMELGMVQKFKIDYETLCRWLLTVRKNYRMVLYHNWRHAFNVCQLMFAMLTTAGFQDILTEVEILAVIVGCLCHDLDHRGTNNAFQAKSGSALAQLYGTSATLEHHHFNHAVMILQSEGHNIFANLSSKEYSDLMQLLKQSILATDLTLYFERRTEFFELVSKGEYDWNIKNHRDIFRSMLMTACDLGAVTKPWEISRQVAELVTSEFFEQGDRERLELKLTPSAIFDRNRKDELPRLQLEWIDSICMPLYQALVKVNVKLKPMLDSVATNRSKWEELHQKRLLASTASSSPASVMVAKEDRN
Data set [17] has as its system Oryctolagus cuniculus. As to the kind of experiment: Inhibition of erectile dysfunction in New Zealand white rabbit assessed as induction of SNP-potentiated penile erection at 3 mg/kg, po after 2 hrs. Set-up: dose 3 mg/kg. It is filed as functional, organism-based. In short, it runs like this: as §3
The nature of data set [18]: Aqueous solubility of the compound. The conditions noted are these: aqueous medium. The format is physicochemical.
Data set [19] concerns the target hERG (KCNH2) (Homo sapiens, UniProt Q12809). As to the kind of experiment: Inhibition of human ERG at 10 uM.
A short description of data set [20]: Inhibition of bovine heart PDE1. On the set-up: species or system Bos taurus. In outline:
(§4)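 Enzyme sources: PDE1 from bovine heart, PDE2 from bovine heart, PDE3 from bovine platelet, PDE4 human recombinant, PDE6 from bovine retina, PDE11 human recombinant. IC50 values are the mean of more than 2 determinations.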

The nature of data set [21]: Inhibition of bovine heart PDE2. Set-up: species or system Bos taurus. In outline: as §4
Data set [22] is described as follows: Inhibition of bovine platelet PDE3. Set-up: species or system Bos taurus. In outline:
as §4

Data set [23] addresses Phosphodiesterase 4 (Homo sapiens, UniProt P27815+Q08499+Q07343+Q08493). As to the kind of experiment: Inhibition of human recombinant PDE4. It is filed as protein assay. In short, it runs like this: as §4
A short description of data set [24]: Permeability across human Caco-2 cells. It is filed as ADME, cell-based. To be noted: read-out: permeability. Background: Caco-2 monolayers are a common model of the intestinal barrier.
Data set [25] is described as follows: Cytotoxicity against mouse L5178Y cells. It is filed as cell-based.

Activity calls are given as the source filed them. No cut-off for these calls is given here.

hERG (KCNH2), sequence (Q12809 whole entry): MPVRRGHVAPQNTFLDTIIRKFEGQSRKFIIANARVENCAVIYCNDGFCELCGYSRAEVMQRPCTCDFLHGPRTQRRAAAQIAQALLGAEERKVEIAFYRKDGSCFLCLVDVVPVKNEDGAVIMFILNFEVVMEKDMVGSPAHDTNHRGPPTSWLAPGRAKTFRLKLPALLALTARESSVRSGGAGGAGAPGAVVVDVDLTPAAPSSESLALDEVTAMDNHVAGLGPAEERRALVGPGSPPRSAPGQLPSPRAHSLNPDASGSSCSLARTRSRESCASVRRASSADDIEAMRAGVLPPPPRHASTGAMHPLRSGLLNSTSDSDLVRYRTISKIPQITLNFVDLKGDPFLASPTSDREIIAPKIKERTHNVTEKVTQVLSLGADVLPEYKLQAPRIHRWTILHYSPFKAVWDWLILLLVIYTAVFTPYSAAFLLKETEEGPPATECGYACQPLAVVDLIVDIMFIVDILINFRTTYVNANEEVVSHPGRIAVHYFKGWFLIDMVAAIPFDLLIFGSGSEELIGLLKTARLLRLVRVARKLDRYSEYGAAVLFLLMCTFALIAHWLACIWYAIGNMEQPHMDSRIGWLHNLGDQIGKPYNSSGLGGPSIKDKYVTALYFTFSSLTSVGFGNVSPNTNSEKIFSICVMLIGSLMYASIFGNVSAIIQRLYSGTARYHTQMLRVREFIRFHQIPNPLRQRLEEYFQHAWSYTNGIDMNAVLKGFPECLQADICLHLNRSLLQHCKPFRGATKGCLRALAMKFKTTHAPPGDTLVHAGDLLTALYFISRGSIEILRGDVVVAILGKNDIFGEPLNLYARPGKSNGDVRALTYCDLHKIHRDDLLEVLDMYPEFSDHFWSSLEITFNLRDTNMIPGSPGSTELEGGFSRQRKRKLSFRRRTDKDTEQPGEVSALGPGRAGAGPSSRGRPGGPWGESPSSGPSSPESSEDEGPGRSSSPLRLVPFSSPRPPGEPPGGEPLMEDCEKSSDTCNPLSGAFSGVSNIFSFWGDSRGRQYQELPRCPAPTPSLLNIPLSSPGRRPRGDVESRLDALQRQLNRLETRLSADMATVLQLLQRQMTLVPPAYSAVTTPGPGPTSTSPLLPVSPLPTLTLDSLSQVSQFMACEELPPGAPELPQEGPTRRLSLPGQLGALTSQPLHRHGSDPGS

For the molecule `COc1ccc(CNc2ncnc3c(CCO)c(OC)c(NS(=O)(=O)N(C)C)cc23)cc1Cl`, in [1], the Stability result is listed as “Unstable”. Moreover, the values for the half-inhibitory concentration (IC50) in data set [2] and in data set [3] were 0.012 µM and 7.95 µM, respectively.

On to `CCC(=O)Nc1cc2c(NCc3ccc(OC)c(Cl)c3)ncnc2c(CCO)c1OC`, for which the remaining at 1 h in data set [4] was 85%; in data set [5], 3%; in data set [6], 96%.

Consider `COc1ccc(CNc2ncnc3c(CCO)c(OC)c(N(C)C(=O)C4CC4)cc23)cc1Cl`, for which the concentration for half-maximal inhibition (IC50) (commonly the concentration that gives 50% inhibition) is 0.001 µM in [2] and 0.34 µM in [3]. For the same molecule, in data set [5], the remaining at 1 h amounted to 25%.

Regarding `COC(=O)N(C)c1cc2c(NCc3ccc(OC)c(Cl)c3)ncnc2c(CCO)c1OC.Cl`, the Cmax (commonly the peak of the concentration-time curve) in data set [7] came to 0.87 µg/mL; in data set [11], 0.42 µg/mL. Further, the values for the AUC(0-t) in [8] and in data set [10] were 2.76 µg·h/mL and 0.54 µg·h/mL, respectively. For the same molecule, the time to peak (Tmax) – broadly, the time at which the peak concentration occurs – in data set [9] is 2.4 h; in data set [14], 0.2 h. Moreover, the half-life – broadly, the time in which the quantity being followed falls by half – in data set [12] was 4.2 h; in data set [13], 2.25 h.

For `COc1ccc(CNc2ncnc3c(CCO)c(OC)c(N(C)C(=O)C(C)C)cc23)cc1Cl`, the IC50 in data set [2] was determined as 0.003 µM; in data set [3], 1.1 µM. For the same molecule, the remaining at 1 h in data set [5] stood at 4.8%.

Consider `COC(=O)N(C)c1cc2c(NCc3ccc(OC)c(Cl)c3)ncnc2c(CCO)c1OC` [listing 1 of 2 here], for which the inhibition (commonly the change of the read-out against control, counted positive when it falls) in [15] is “Active”.

As to `CCOC(=O)Nc1cc2c(NCc3ccc(OC)c(Cl)c3)ncnc2c(CCO)c1OC`, the IC50 in data set [16] was determined as 5 µM; in data set [2], 0.017 µM; in data set [3], 0.6 µM.

Consider `COc1ccc(CNc2ncnc3c(CCO)c(OC)c(NS(C)(=O)=O)cc23)cc1Cl`, for which the Stability entry in data set [1] is “Unstable”. Also, the IC50 in [2] came out at 0.011 µM.

With `CN1CC(=O)N2[C@H](c3ccc4c(c3)OCO4)c3[nH]c4ccccc4c3C[C@@H]2C1=O`, the inhibition result in [17] is “Active”. Besides, in [3], the 50% inhibitory concentration (IC50) was 3 µM.

On to `COC(=O)N(C)c1cc2c(NCc3ccc(OC)c(Cl)c3)ncnc2c(CCO)c1OC` [listing 2 of 2 here], for which the solubility – broadly, the dissolved amount per volume that the medium holds – in data set [18] is more than 2 mg/mL. The inhibition at 10 µM in data set [19] is less than 20%. Besides, the 50% inhibitory concentration (IC50) in data set [20] was determined as 12 µM; in data set [16], 12 µM; in data set [2], 0.0006 µM; in data set [21], 32 µM; in data set [22], 43 µM; in [23], 84 µM. Also, the half-inhibitory concentration (IC50) in data set [3] turned out to be 0.14 µM. Moreover, the remaining at 1 h in [5] stood at 85%. For the same molecule, in [24], the Papp stood at 350 nm/s. In addition, the midpoint of cytotoxicity in data set [25], the CC50, lay at 85 µM.

As to `CCC(=O)N(CC)c1cc2c(NCc3ccc(OC)c(Cl)c3)ncnc2c(CCO)c1OC`, the IC50 in data set [2] was found to be 0.001 µM. Besides, the remaining at 1 h in [5] was determined as 5.5%.

For `CCC(=O)N(C)c1cc2c(NCc3ccc(OC)c(Cl)c3)ncnc2c(CCO)c1OC`, the results for the remaining at 1 h in data set [4], in data set [5] and in data set [6] were more than 90%, 16% and more than 90%, respectively. The half-maximal inhibitory concentration (IC50) in data set [16] worked out at 5.2 µM; in data set [2], 0.001 µM; in data set [3], 0.32 µM. In [17], the inhibition result was “Active”. The Papp in data set [24] turned out to be 170 nm/s.

Take `COC(=O)Nc1cc2c(NCc3ccc(OC)c(Cl)c3)ncnc2c(CCO)c1OC`: the 50% inhibitory concentration (IC50) in data set [16] came out at 5.7 µM; in data set [2] it was 0.003 µM; in data set [3], 0.71 µM. In addition, in data set [5], the remaining at 1 h was found to be 72%.

The record behind these values is ChEMBL document CHEMBL1153113, “Discovery of potent, selective, and orally bioavailable PDE5 inhibitor: Methyl-4-(3-chloro-4-methoxybenzylamino)-8-(2-hydroxyethyl)-7-methoxyquinazolin-6-ylmethylcarbamate (CKD 533)” (Bioorg Med Chem Lett, 2010).
